Measurements published in ChEMBL document CHEMBL1149224, “Direct superoxide anion scavenging by a highly water-dispersible carotenoid phospholipid evaluated by electron paramagnetic resonance (EPR) spectroscopy” (2004).

Experiments:
Type in all cases: functional
Homo sapiens [1] = species on record: Homo sapiens; test: Mean percent inhibition of aqueous superoxide anion production in isolated human neutrophil assay at 0.1 mM using ethanol as solvent
How it was run: (§1)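 Human PMNs from one donor's venous blood were isolated on a Percoll gradient (1.080 g/mL, 400g, 20 min, 20 C), erythrocytes removed by hypotonic lysis, and cells washed in PAG buffer (PIPES pH 7.4, 0.003% HSA, 0.1% glucose). Carotenoid phospholipid isomer mix was taken from a 41.2% EtOH stock (0.4% EtOH final). Cells were preincubated 5 min, then PMA-stimulated. The DEPMPO-OOH adduct (10 mM DEPMPO) was read by X-band EPR, and % inhibition set against the no-compound control.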

Homo sapiens [2] = species on record: Homo sapiens; test: Mean percent inhibition of aqueous superoxide anion production in isolated human neutrophil assay at 1 mM using water as solvent
How it was run: (§2)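 The carotenoid phospholipid isomer mix was dispersed in deionized water without heat, detergent or additives. Isolated human PMNs (Percoll gradient, hypotonic erythrocyte lysis, washed in PIPES-HSA-glucose buffer, pH 7.4) were preincubated 5 min with the suspension, then PMA-stimulated. Superoxide was spin-trapped with 10 mM DEPMPO and the DEPMPO-OOH signal measured by X-band EPR. Inhibition is expressed relative to the no-compound control signal.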

Homo sapiens [3] = species on record: Homo sapiens; test: Mean percent inhibition of aqueous superoxide anion production in isolated human neutrophil assay at 10 mM using water as solvent; how it was run: as §2
Homo sapiens [4] = species on record: Homo sapiens; test: Mean percent inhibition of aqueous superoxide anion production in isolated human neutrophil assay at 3 mM using ethanol as solvent; how it was run: as §1
Homo sapiens [5] = species on record: Homo sapiens; test: Mean percent inhibition of aqueous superoxide anion production in isolated human neutrophil assay at 3 mM using water as solvent; how it was run: as §2
Homo sapiens [6] = species on record: Homo sapiens; test: Mean percent inhibition of aqueous superoxide anion production in isolated human neutrophil assay at 0.3 mM using ethanol as solvent; how it was run: as §1
Homo sapiens [7] = species on record: Homo sapiens; test: Mean percent inhibition of aqueous superoxide anion production in isolated human neutrophil assay at 0.5 mM using water as solvent; how it was run: as §2
Homo sapiens [8] = species on record: Homo sapiens; test: Mean percent inhibition of aqueous superoxide anion production in isolated human neutrophil assay at 1 mM using ethanol as solvent; how it was run: as §1
Homo sapiens [9] = species on record: Homo sapiens; test: Mean percent inhibition of aqueous superoxide anion production in isolated human neutrophil assay at 0.5 mM using ethanol as solvent; how it was run: as §1

Structure (SMILES) | Mean inhibition (Homo sapiens [1]) | Mean inhibition (Homo sapiens [2]) | Mean inhibition (Homo sapiens [3]) | Mean inhibition (Homo sapiens [4]) | Mean inhibition (Homo sapiens [5]) | Mean inhibition (Homo sapiens [6]) | Mean inhibition (Homo sapiens [7]) | Mean inhibition (Homo sapiens [8]) | Mean inhibition (Homo sapiens [9])
CC1=C(/C=C/C(C)=C/C=C/C(C)=C/C=C/C=C(C)/C=C/C=C(C)/C=C/C2=C(C)C(=O)C(OC(=O)CCC(=O)[O-])CC2(C)C)C(C)(C)CC(OC(=O)CCC(=O)[O-])C1=O.[Na+].[Na+] (stereo not given) [DISODIUM SALT DISUCCINATE DIESTER OF ASTAXANTHIN] | 38% |  |  |  |  |  |  |  | 
CC1=C(/C=C/C(C)=C/C=C/C(C)=C/C=C/C=C(C)/C=C/C=C(\C)C(=O)OC(CO)COP(=O)([O-])OCC[N+](C)(C)C)C(C)(C)CCC1.CC1=C(/C=C/C(C)=C/C=C/C(C)=C/C=C/C=C(C)/C=C/C=C(\C)C(=O)OCC(CO)OP(=O)([O-])OCC[N+](C)(C)C)C(C)(C)CCC1.CC1=C(/C=C/C(C)=C/C=C/C(C)=C/C=C/C=C(C)/C=C/C=C(\C)C(=O)OCC(O)COP(=O)([O-])OCC[N+](C)(C)C)C(C)(C)CCC1 (stereo not given) | 13.3% | 24.6% | 94.3% | 98.7% | 51.8% | 31.3% | 18.2% | 79.3% | 61.7%
